{"source": "paper PMC11776411", "about": "(Journal of Hepatocellular Carcinoma, 2025)", "key": {"Huh7 cells [1]": {"test_system": "Huh7 cells", "assay": "MTT cell viability assay, Huh7", "format": "cell-based, human", "details": "for IC50: Homo sapiens, Huh-7, 72 h, read-out: IC50 (μM) Huh7"}, "Hep3B cells": {"test_system": "Hep3B cells", "assay": "MTT cell viability assay, Hep3B", "format": "cell-based, human", "details": "for IC50: Homo sapiens, Hep3B, 72 h, read-out: IC50 (μM) Hep3B"}, "[2]": {"test_system": "LO2 cells (normal human hepatocytes)", "assay": "MTT cytotoxicity assay, normal liver cells LO2", "format": "cell-based", "details": "L02, 72 h, read-out: IC50 (μM) LO2", "procedure,_shortened": "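LO2 normal human hepatocytes were grown in DMEM with 10% FBS and seeded at 5×10^3 cells per well overnight. Test compound was added at 0.1, 0.3, 1, 3, 10, 30 and 100 μM for up to 72 h. Viability was read by MTT: 0.5 mg/mL for 4 h, medium removed, DMSO added, absorbance measured. Experiments were repeated at least three times.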"}, "HepG2 cells": {"test_system": "HepG2 cells", "assay": "MTT cell viability assay, HepG2", "format": "cell-based, human", "details": "for IC50: Homo sapiens, HepG2, 72 h, read-out: IC50 (μM) HepG2"}, "Huh7 cells [3]": {"test_system": "Huh7 cells", "assay": "Ferroptosis inhibitor", "format": "cell-based, human", "details": "Huh7, co-treated with 10 μM 6c for 72 h"}, "Huh7 cells [4]": {"test_system": "Huh7 cells", "assay": "NAC intervention experiment", "format": "cell-based, human", "details": "5 or 10 mm N-acetylcysteine with 10 μM 6c for 24, 48, 72 h"}}}
{"compound": "C[C@H]1[C@H](OC(=O)CCC(=O)O)O[C@@H]2O[C@@]3(C)CC[C@H]4[C@H](C)CC[C@@H]1[C@@]24OO3", "note": "[AS, Artesunate]", "values": [{"measurement": "IC50", "setting": "Huh7 cells [1]", "result": "47.5 ± 1.39", "unit": "µM"}, {"measurement": "Selectivity Index SI 2", "setting": "Huh7 cells [1]; SI2 = IC50 LO2/IC50 Huh7", "result": 1.5}, {"measurement": "IC50", "setting": "Hep3B cells", "result": "44.2 ± 2.16", "unit": "µM"}, {"measurement": "Selectivity Index SI 3", "setting": "Hep3B cells; SI3 = IC50 LO2/IC50 Hep3B", "result": 1.6}, {"measurement": "IC50", "setting": "[2]", "result": "72.3 ± 1.37", "unit": "µM"}, {"measurement": "IC50", "setting": "HepG2 cells", "result": "42.8 ± 1.44", "unit": "µM"}, {"measurement": "Selectivity Index SI 1", "setting": "HepG2 cells; SI1 = IC50 LO2/IC50 HepG2", "result": 1.7}]}
{"compound": "CNC(=O)c1cc(Oc2ccc(N)cc2)ccn1", "note": "[Compound 1, 4-(4-aminophenoxy)-N-methyl-2-pyridinecarboxamide]", "values": [{"measurement": "IC50", "setting": "Huh7 cells [1]", "result": "> 100", "unit": "µM"}, {"measurement": "IC50", "setting": "Hep3B cells", "result": "> 100", "unit": "µM"}]}
{"compound": "Clc1cccc(CN=C2Nc3ccccc3NC23CCNCC3)c1", "note": "[Liproxstatin-1]", "values": [{"measurement": "reversal of 6c-induced cell death", "setting": "Huh7 cells [3]", "result": "reversed cell death in a concentration-dependent manner"}]}
{"compound": "CC(=O)N[C@@H](CS)C(=O)O", "note": "[N-acetylcysteine]", "values": [{"measurement": "reversal of 6c inhibition of proliferation", "setting": "Huh7 cells [4]", "result": "reversed the inhibitory effect of 6c on proliferation of Huh7 cells in time- and concentration-dependent manner"}]}
{"compound": "CNC(=O)c1cc(Oc2ccc(NC(=O)Nc3ccc(Cl)c(C(F)(F)F)c3)cc2)ccn1", "note": "[Sorafenib]", "values": [{"measurement": "IC50", "setting": "Huh7 cells [1]", "result": "3.09 ± 0.08", "unit": "µM"}, {"measurement": "IC50", "setting": "[2]", "result": "8.63 ± 0.12", "unit": "µM"}, {"measurement": "IC50", "setting": "HepG2 cells", "result": "6.45 ± 0.32", "unit": "µM"}]}
